{
  "source": "ChEMBL document CHEMBL5149989",
  "about": "“Interplay among Conformation, Intramolecular Hydrogen Bonds, and Chameleonicity in the Membrane Permeability and Cyclophilin A Binding of Macrocyclic Peptide Cyclosporin O Derivatives” (J Med Chem, 2021)",
  "key": {"[1]": {"assay": "Permeability in PBS buffer measured after 18 hrs by PAMPA based LC-MS analysis", "assay_type": "ADME", "conditions": "read-out: permeability"}, "[2]": {"assay": "Effective permeability in PBS buffer assessed as mass retention measured after 18 hrs by PAMPA based LC-MS analysis", "assay_type": "ADME"}, "[3]": {"assay": "Permeability across apical to basal side in human Caco-2 cells measured at 0.5 to 2 hrs by LC-MS analysis", "assay_type": "ADME, cell-based", "conditions": "time 0.5-2 hrs; for Papp A→B: read-out: permeability"}, "[4]": {"assay": "Permeability across apical to basal side in human Caco-2 cells assessed as drug recovery measured at 0.5 to 2 hrs by LC-MS analysis relative to control", "assay_type": "ADME, cell-based", "conditions": "time 0.5-2 hrs, read-out: Drug recovery"}, "[5]": {"assay": "Permeability across basal to apical side in human Caco-2 cells measured at 0.5 to 2 hrs by LC-MS analysis", "assay_type": "ADME, cell-based", "conditions": "time 0.5-2 hrs, read-out: permeability"}, "[6]": {"assay": "Permeability across basal to apical side in human Caco-2 cells assessed as drug recovery measured at 0.5 to 2 hrs by LC-MS analysis relative to control", "assay_type": "ADME, cell-based", "conditions": "time 0.5-2 hrs, read-out: Drug recovery"}, "[7]": {"assay": "Permeability across apical to basal side in human Caco-2 cells preincubated with verapamil for 30 mins followed by compound addition measured at 0.5 to 2 hrs by LC-MS analysis", "assay_type": "ADME, cell-based", "conditions": "Caco-2, with verapamil (concentration not stated), time 0.5-2 hrs, read-out: permeability"}, "[8]": {"assay": "Permeability across apical to basal side in human Caco-2 cells assessed as drug recovery preincubated with verapamil for 30 mins followed by compound addition measured at 0.5 to 2 hrs by LC-MS analysis relative to control", "assay_type": "ADME, cell-based", "conditions": "for recovery: Caco-2, with verapamil (concentration not stated), time 1-2.5 hrs, read-out: Drug recovery"}, "[9]": {"biological_target": "Peptidyl-prolyl cis-trans isomerase A (Homo sapiens, UniProt P62937)", "sequence (P62937 whole entry)": "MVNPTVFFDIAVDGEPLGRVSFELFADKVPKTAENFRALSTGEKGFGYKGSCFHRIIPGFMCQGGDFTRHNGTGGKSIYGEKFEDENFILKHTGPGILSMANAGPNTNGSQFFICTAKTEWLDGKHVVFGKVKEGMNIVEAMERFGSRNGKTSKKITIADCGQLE", "assay": "Binding affinity to CypA (unknown origin) assessed as inhibition constant by isomer specific proteolysis assay"}, "[10]": {"assay": "Tmax in ICR mouse at 20 mg/kg, po measured after 0.25 to 24 hrs by LC-MS/MS analysis", "assay_type": "ADME, organism-based", "conditions": "in vivo, time 0.25-24 hrs"}, "[11]": {"assay": "AUCinfinity in ICR mouse at 20 mg/kg, po measured after 0.25 to 24 hrs by LC-MS/MS analysis", "assay_type": "ADME, organism-based", "design": "dose 20 mg/kg, time upper 24 hrs, time lower 0.25 hrs, route po", "conditions": "in vivo"}, "[12]": {"assay": "Cmax in ICR mouse at 20 mg/kg, po measured after 0.25 to 24 hrs by LC-MS/MS analysis", "assay_type": "ADME, organism-based", "design": "time upper 24 hrs, time lower 0.25 hrs, dose 20 mg/kg, route po", "conditions": "in vivo"}, "[13]": {"assay": "Clearance in ICR mouse at 20 mg/kg, po measured after 0.25 to 24 hrs by LC-MS/MS analysis", "assay_type": "ADME, organism-based", "conditions": "in vivo, time 0.25-24 hrs", "method_in_brief": "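Male ICR mice (9 weeks, 33−37 g) given 20 mg/kg (10 mL/kg) by oral gavage. Plasma obtained by centrifugation at 4 °C, protein-precipitated with 4 volumes acetonitrile, and analysed by LC-MS/MS.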"}, "[14]": {"assay": "Apparent volume of distribution in ICR mouse at 20 mg/kg, po measured after 0.25 to 24 hrs by LC-MS/MS analysis", "assay_type": "ADME, organism-based", "conditions": "in vivo, time 0.25-24 hrs"}, "[15]": {"assay": "Half life in ICR mouse at 20 mg/kg, po measured after 0.25 to 24 hrs by LC-MS/MS analysis", "assay_type": "ADME, organism-based", "conditions": "in vivo, time 0.25-24 hrs"}, "[16]": {"assay": "Oral bioavailability in ICR mouse at 20 mg/kg measured after 0.25 to 24 hrs by LC-MS/MS analysis", "assay_type": "ADME, organism-based", "conditions": "in vivo, time 0.25-24 hrs", "method_in_brief": "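Male ICR mice received 5 mg/kg iv via tail vein or 20 mg/kg po by gavage. Plasma was sampled serially up to 24 h via the saphenous vein, acetonitrile-precipitated and quantified by LC-MS/MS. F was derived from the po and iv AUC∞ values.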"}, "[17]": {"assay": "Ratio of drug level in brain to plasma in ICR mouse plasma at 1 uM preincubated for 10 mins followed by compound addition measured after 60 mins by LC-MS/MS analysis", "assay_type": "ADME, cell-free", "conditions": "read-out: BPR"}, "[18]": {"assay": "Potency index, ratio of cyclosporin A BPR to test compound BPR for drug level in ICR mouse at 1 uM", "assay_type": "ADME", "conditions": "in vivo"}, "[19]": {"assay": "Half life in ICR mouse at 5 mg/kg, iv measured after 0.08 to 24 hrs by LC-MS/MS analysis", "conditions": "in vivo"}, "[20]": {"assay": "AUCinfinity in ICR mouse at 5 mg/kg, iv measured after 0.08 to 24 hrs by LC-MS/MS analysis", "conditions": "in vivo"}, "[21]": {"assay": "Volume of distribution at steady state in ICR mouse at 5 mg/kg, iv measured after 0.08 to 24 hrs by LC-MS/MS analysis", "conditions": "in vivo, read-out: Vdss"}},
  "note": "Non-standard residues stand in square brackets, D forms with d. Residues, ends and D or L forms follow the SMILES beside them. NMeL = CN[C@@H](CC(C)C)C(=O)O; NMeV = CN[C@H](C(=O)O)C(C)C; Nva = CCC[C@H](N)C(=O)O; Sar = CNCC(=O)O",
  "data": [
    {"smiles": "CCC[C@@H]1NC(=O)[C@H](CC(C)C)N(C)C(=O)[C@H](CC(C)C)N(C)C(=O)[C@H](CC(C)C)N(C)C(=O)[C@H](CC(C)C)N(C)C(=O)[C@@H](C)NC(=O)[C@H](C)NC(=O)[C@H](CC(C)C)N(C)C(=O)[C@H](C(C)C)NC(=O)[C@H](CC(C)C)N(C)C(=O)CN(C)C1=O", "values": [
      {"measurement": "Papp at 18 h", "setting": "[1]", "value": 0.06, "unit": "×10⁻⁶ cm/s"},
      {"measurement": "Activity", "setting": "[2]", "value": 74, "unit": "%"},
      {"measurement": "Papp A→B", "setting": "[3]", "value": 0.07, "unit": "×10⁻⁶ cm/s"},
      {"measurement": "recovery", "setting": "[4]", "value": 66, "unit": "%"},
      {"measurement": "Papp B→A", "setting": "[5]", "value": 0.61, "unit": "×10⁻⁶ cm/s"},
      {"measurement": "recovery", "setting": "[6]", "value": 65, "unit": "%"},
      {"measurement": "Papp A→B", "setting": "[7]", "value": 0.34, "unit": "×10⁻⁶ cm/s"},
      {"measurement": "recovery", "setting": "[8]", "value": 107, "unit": "%"},
      {"measurement": "Ki", "setting": "[9]", "value": "> 20", "unit": "µM"}
    ]},
    {"smiles": "CCC[C@@H]1NC(=O)[C@H](CC(C)C)N(C)C(=O)[C@H](C(C)C)N(C)C(=O)[C@H](CC(C)C)N(C)C(=O)[C@H](CC(C)C)N(C)C(=O)[C@@H](C)NC(=O)[C@H](CCC(N)=O)NC(=O)[C@H](CC(C)C)N(C)C(=O)[C@H](C(C)C)NC(=O)[C@H](CC(C)C)N(C)C(=O)CN(C)C1=O", "values": [
      {"measurement": "Papp at 18 h", "setting": "[1]", "value": "< 0.004", "unit": "×10⁻⁶ cm/s"},
      {"measurement": "Activity", "setting": "[2]", "value": 60, "unit": "%"},
      {"measurement": "Papp A→B", "setting": "[3]", "value": 0.05, "unit": "×10⁻⁶ cm/s"},
      {"measurement": "recovery", "setting": "[4]", "value": 76, "unit": "%"},
      {"measurement": "Papp B→A", "setting": "[5]", "value": 5.17, "unit": "×10⁻⁶ cm/s"},
      {"measurement": "recovery", "setting": "[6]", "value": 88, "unit": "%"},
      {"measurement": "Papp A→B", "setting": "[7]", "value": 0.07, "unit": "×10⁻⁶ cm/s"},
      {"measurement": "recovery", "setting": "[8]", "value": 112, "unit": "%"},
      {"measurement": "Ki", "setting": "[9]", "value": 3, "unit": "µM"}
    ]},
    {"smiles": "CCC[C@@H]1NC(=O)[C@H](CC(C)C)N(C)C(=O)[C@H](C(C)C)N(C)C(=O)[C@H](CC(C)C)N(C)C(=O)[C@H](CC(C)C)N(C)C(=O)[C@@H](C)NC(=O)[C@H](C)NC(=O)[C@H](CC(C)C)N(C)C(=O)[C@H](C(C)C)NC(=O)[C@H](CC(C)C)N(C)C(=O)CN(C)C1=O", "note": "(cyclo(A[dA][NMeL][NMeL][NMeV][NMeL][Nva][Sar][NMeL]V[NMeL]))", "values": [
      {"measurement": "Papp at 18 h", "setting": "[1]", "value": 0.29, "unit": "×10⁻⁶ cm/s"},
      {"measurement": "Activity", "setting": "[2]", "value": 84, "unit": "%"},
      {"measurement": "permeability", "setting": "[3]", "value": "0.29 10^-6 cm/s"},
      {"measurement": "recovery", "setting": "[4]", "value": 82, "unit": "%"},
      {"measurement": "Papp B→A", "setting": "[5]", "value": 2.88, "unit": "×10⁻⁶ cm/s"},
      {"measurement": "recovery", "setting": "[6]", "value": 82, "unit": "%"},
      {"measurement": "Papp A→B", "setting": "[7]", "value": 0.69, "unit": "×10⁻⁶ cm/s"},
      {"measurement": "Drug recovery", "setting": "[8]; caco-2, time 1-2.5 hrs", "value": 123, "unit": "%"},
      {"measurement": "Tmax", "setting": "[10]", "value": 0.8, "unit": "h"},
      {"measurement": "AUC", "setting": "[11]", "value": 4080, "unit": "ng·h/mL"},
      {"measurement": "Cmax", "setting": "[12]", "value": 1600, "unit": "ng/mL"},
      {"measurement": "CL/F", "setting": "[13]", "value": 82, "unit": "mL/min/kg"},
      {"measurement": "Vz", "setting": "[14]", "value": 22.2, "unit": "L/kg"},
      {"measurement": "half-life", "setting": "[15]", "value": 3.1, "unit": "h"},
      {"measurement": "F", "setting": "[16]", "value": 12, "unit": "%"},
      {"measurement": "Kp at 1 h, 1 µM", "setting": "[17]", "value": 0.62},
      {"measurement": "Ratio", "setting": "[18]", "value": 5},
      {"measurement": "Ki", "setting": "[9]", "value": 2.3, "unit": "µM"},
      {"measurement": "half-life", "setting": "[19]", "value": 4.8, "unit": "h"},
      {"measurement": "AUC", "setting": "[20]", "value": 8500, "unit": "ng·h/mL"},
      {"measurement": "Vd", "setting": "[21]", "value": 4, "unit": "L/kg"}
    ]},
    {"smiles": "CCC[C@@H]1NC(=O)[C@H](CC(C)C)N(C)C(=O)[C@H](CC(C)C)N(C)C(=O)[C@H](CC(C)C)N(C)C(=O)[C@H](CC(C)C)N(C)C(=O)[C@@H](C)NC(=O)[C@H](CCC(N)=O)NC(=O)[C@H](CC(C)C)N(C)C(=O)[C@H](C(C)C)NC(=O)[C@H](CC(C)C)N(C)C(=O)CN(C)C1=O", "note": "(cyclo([NMeL][NMeL][NMeL][NMeL][Nva][Sar][NMeL]V[NMeL]Q[dA]))", "values": [
      {"measurement": "Papp at 18 h", "setting": "[1]", "value": "< 0.009", "unit": "×10⁻⁶ cm/s"},
      {"measurement": "Activity", "setting": "[2]", "value": 75, "unit": "%"},
      {"measurement": "Papp A→B", "setting": "[3]", "value": 0.12, "unit": "×10⁻⁶ cm/s"},
      {"measurement": "recovery", "setting": "[4]", "value": 89, "unit": "%"},
      {"measurement": "Papp B→A", "setting": "[5]", "value": 8.6, "unit": "×10⁻⁶ cm/s"},
      {"measurement": "recovery", "setting": "[6]", "value": 87, "unit": "%"},
      {"measurement": "Papp A→B", "setting": "[7]", "value": 0.18, "unit": "×10⁻⁶ cm/s"},
      {"measurement": "recovery", "setting": "[8]", "value": 110, "unit": "%"},
      {"measurement": "Ki", "setting": "[9]", "value": "> 20", "unit": "µM"}
    ]},
    {"smiles": "CC(C)NCC(O)COc1ccc(CC(N)=O)cc1", "note": "(configuration not stated) [ATENOLOL]", "values": [
      {"measurement": "recovery", "setting": "[4]", "value": 88, "unit": "%"},
      {"measurement": "recovery", "setting": "[6]", "value": 85, "unit": "%"},
      {"measurement": "recovery", "setting": "[8]", "value": 78, "unit": "%"}
    ]},
    {"smiles": "CC(C)NCC(O)COc1cccc2ccccc12", "note": "(configuration not stated) [PROPRANOLOL]", "values": [
      {"measurement": "Papp A→B", "setting": "[3]", "value": 20, "unit": "×10⁻⁶ cm/s"}
    ]}
  ]
}
